Measured values as given in ChEMBL document CHEMBL3351588, “Design, synthesis and biological evaluation of N-alkyl or aryl substituted isoindigo derivatives as potential dual cyclin-dependent kinase 2 (CDK2)/glycogen synthase kinase 3β (GSK-3β) phosphorylation inhibitors” (Eur J Med Chem, 2014).
pIC50: −log10 of the molar value.

Legend:
[1] = system: HeLa; test: Cytotoxicity against human HeLa cells after 48 hrs by SRB assay; assay type: functional, cell-based
How it was run: (§1)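 Cells seeded at 5 × 10³ per well and allowed to attach for 12 h, then exposed to a range of drug concentrations in their own medium for 48 h. Fixed with ice-cold TCA for 1 h at 4 °C, washed, then stained with 0.4% SRB for 30 min at room temperature. IC50 is the mean of three independent experiments.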

[2] = system: K562; test: Cytotoxicity against human K562 cells after 48 hrs by SRB assay; assay type: functional, cell-based; conditions: K562, 48 h; how it was run: as §1
[3] = Cytotoxicity against human VEC cells after 48 hrs by SRB assay; assay type: cell-based; how it was run: as §1
[4] = system: L1210; test: Cytotoxicity against mouse L1210 cells after 48 hrs by SRB assay; assay type: functional, cell-based; conditions: L1210, 48 h; how it was run: as §1
[5] = system: MGC-803; test: Cytotoxicity against human MGC803 cells after 48 hrs by SRB assay; assay type: functional, cell-based; conditions: MGC-803, 48 h; how it was run: as §1
[6] = system: A549; test: Cytotoxicity against human A549 cells after 48 hrs by SRB assay; assay type: functional, cell-based; conditions: A549, 48 h; how it was run: as §1
[7] = Cytotoxicity against human HCT116 cells after 48 hrs by SRB assay; assay type: functional, cell-based; conditions: HCT-116, 48 h; how it was run: as §1
[8] = system: K562; test: Induction of cell cycle arrest in human K562 cells assessed as accumulation at S phase at 10 uM after 24 hrs by propidium iodide staining based flow cytometry (reference value: 44.90%); assay type: functional
[9] = system: K562; test: Induction of cell cycle arrest in human K562 cells assessed as accumulation at G0/G1 phase at 10 uM after 24 hrs by propidium iodide staining based flow cytometry (reference value: 36.14%); assay type: functional
[10] = system: K562; test: Induction of cell cycle arrest in human K562 cells assessed as accumulation at G2/M phase at 10 uM after 24 hrs by propidium iodide staining based flow cytometry (reference value: 18.96%); assay type: functional

Row | SMILES | pIC50 [1] | pIC50 [2] | pIC50 [3] | pIC50 [4] | pIC50 [5] | pIC50 [6] | pIC50 [7] | Activity [8] [%] | Activity [9] [%] | Activity [10] [%]
1 | O=C1Nc2ccccc2/C1=C1\C(=O)N(CCc2ccccc2)c2ccccc21 | < 3.70 | 4.77 | 3.74 | 3.80 | < 3.70 | 4.07 | 4.07 | – | – | –
2 | CCCCN1C(=O)/C(=C2/C(=O)Nc3ccccc32)c2ccccc21 | 4.09 | 3.94 | 4.24 | 4.12 | 4.06 | 4.52 | 4.47 | – | – | –
3 | CCN1C(=O)/C(=C2/C(=O)Nc3ccccc32)c2ccccc21 | 3.71 | < 3.70 | 4.14 | 4.32 | 4.17 | 4.21 | 4.29 | – | – | –
4 | CC(C)N1C(=O)/C(=C2/C(=O)Nc3ccccc32)c2ccccc21 | < 3.70 | < 3.70 | < 3.70 | < 3.70 | 3.76 | 3.74 | 3.83 | – | – | –
5 | CC(C)CN1C(=O)/C(=C2/C(=O)Nc3ccccc32)c2ccccc21 | < 3.70 | 4.13 | 4.01 | 4.13 | < 3.70 | 4.28 | 4.21 | – | – | –
6 | CC(=O)N1C(=O)/C(=C2/C(=O)N(C(C)=O)c3ccccc32)c2ccccc21 | < 3.70 | < 3.70 | < 3.70 | < 3.70 | < 3.70 | < 3.70 | < 3.70 | – | – | –
7 | O=C1Nc2ccccc2/C1=C1\C(=O)N(c2ccc(F)cc2)c2ccccc21 | < 3.70 | < 3.70 | 4.03 | < 3.70 | 3.97 | 4.65 | 4.40 | – | – | –
8 | CN1C(=O)/C(=C2/C(=O)Nc3ccccc32)c2ccccc21 [MEISOINDIGO] | 4.80 | 4.63 | 3.91 | 3.78 | 3.89 | 4.24 | 4.57 | 57.5 | 32.25 | 10.25
